Data as given in ChEMBL document CHEMBL1649126, “Debio 025, a cyclophilin binding molecule, is highly efficient in clearing hepatitis C virus (HCV) replicon-containing cells when used alone or in combination with specifically targeted antiviral therapy for HCV (STAT-C) inhibitors” (Antimicrob Agents Chemother, 2009).
Activity calls are given as the source filed them. No cut-off for these calls is given here.

How the values were obtained:
Hepatitis C virus [1] = assay: Antiviral activity against HCV genotype 1b infected in human Huh-9-13 cells assessed as reduction in viral replication after 3 days by quantitative RT-PCR; type: functional, organism-based, Hepacivirus hominis; details: 72 h
How it was run: (§1)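 Huh 9-13 cells carrying a subgenomic HCV replicon were seeded at 5 x 10^3 cells/well in medium with G418 and incubated 24 h at 37°C. Serial dilutions were then added in G418-free medium for 3 days. Cells were lysed, heated 15 min at 75°C, and replicon RNA was quantified by RT-qPCR against a neomycin plasmid standard. EC50 is the 50% RNA reduction versus untreated cells.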

Hepatitis C virus [2] = assay: Antiviral activity against compound-resistant HCV genotype 1b infected in human Huh-9-13 cells assessed as reduction in viral replication after 3 days by quantitative RT-PCR; type: functional, organism-based, Hepacivirus hominis; details: 72 h; how it was run: as §1
Hepatitis C virus [3] = assay: Antiviral activity against cyclosporine-resistant HCV genotype 1b infected in human Huh-9-13 cells assessed as reduction in viral replication after 3 days by quantitative RT-PCR; type: functional, organism-based, Hepacivirus hominis; details: 72 h; how it was run: as §1
Hepatitis C virus [4] = assay: Antiviral activity against 2'-C-methyl-2'-fluoro-cytidine-resistant HCV genotype 1b infected in human Huh-9-13 cells assessed as reduction in viral replication after 3 days by quantitative RT-PCR; type: functional, organism-based, Hepacivirus hominis; details: 72 h; how it was run: as §1
Hepatitis C virus [5] = assay: Antiviral activity against R479-resistant HCV genotype 1b infected in human Huh-9-13 cells assessed as reduction in viral replication after 3 days by quantitative RT-PCR; type: functional, organism-based, Hepacivirus hominis; details: 72 h; how it was run: as §1
Hepatitis C virus [6] = assay: Antiviral activity against BILN 2061-resistant HCV genotype 1b infected in human Huh-9-13 cells assessed as reduction in viral replication after 3 days by quantitative RT-PCR; type: functional, organism-based, Hepacivirus hominis; details: 72 h; how it was run: as §1
Hepatitis C virus [7] = assay: Antiviral activity against VX 950-resistant HCV genotype 1b infected in human Huh-9-13 cells assessed as reduction in viral replication after 3 days by quantitative RT-PCR; type: functional, organism-based, Hepacivirus hominis; details: 72 h; how it was run: as §1
Hepatitis C virus [8] = assay: Antiviral activity against HCV genotype 1b infected in human Huh-9-13 cells assessed as reduction in viral replication selected after 2 passages at 30 ug/ml by quantitative RT-PCR; type: functional, organism-based; details: Hepacivirus hominis
How it was run: (§2)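 Huh 9-13 replicon cells were seeded at 3 x 10^5 per 25-cm2 flask without G418, with compound. They were passaged at about 90% confluence and reseeded at 3 x 10^5 with the same concentration. HCV RNA was measured by RT-qPCR at each passage as % of the untreated control at the same passage. In rebound, compound was removed and G418 (1,000 µg/ml) restored.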

Hepatitis C virus [9] = assay: Antiviral activity against HCV genotype 1b infected in human Huh-9-13 cells assessed as reduction in viral replication selected after 3 passages at 30 ug/ml by quantitative RT-PCR; type: functional, organism-based; details: Hepacivirus hominis; how it was run: as §2
Hepatitis C virus [10] = assay: Antiviral activity against HCV genotype 1b infected in human Huh-9-13 cells assessed as reduction in viral replication selected after 5 passages at 4 uM by quantitative RT-PCR; type: functional, organism-based; details: Hepacivirus hominis
How it was run: (§3)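 Resistant replicons were selected by passaging Huh 9-13 cells under 1 mg/ml G418 with gradually increasing inhibitor concentrations.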

Hepatitis C virus [11] = assay: Antiviral activity against HCV genotype 1b infected in human Huh-9-13 cells assessed as reduction in viral replication selected after 7 passages at 15 uM by quantitative RT-PCR relative to wild type virus; type: functional, Hepacivirus hominis; how it was run: as §3
Hepatitis C virus [12] = assay: Antiviral activity against HCV genotype 1b infected in human Huh-9-13 cells assessed as reduction in viral replication selected after 5 passages at 4 uM by quantitative RT-PCR relative to wild type virus; type: functional, Hepacivirus hominis; how it was run: as §3
Hepatitis C virus [13] = assay: Antiviral activity against HCV genotype 1b infected in human Huh-9-13 cells assessed as reduction in viral replication selected at 0.5 uM by quantitative RT-PCR; type: functional, organism-based; details: Hepacivirus hominis
Hepatitis C virus [14] = assay: Antiviral activity against HCV genotype 1b infected in human Huh-9-13 cells assessed as reduction in viral replication selected at 0.1 uM by quantitative RT-PCR; type: functional, organism-based; details: Hepacivirus hominis
Hepatitis C virus [15] = assay: Antiviral activity against HCV genotype 1b infected in human Huh-9-13 cells assessed as reduction in viral replication selected after 1 passages at 0.82 uM by quantitative RT-PCR; type: functional, Hepacivirus hominis; how it was run: as §2
Hepatitis C virus [16] = assay: Antiviral activity against HCV genotype 1b infected in human Huh-9-13 cells assessed as reduction in viral replication selected after 1 passages at 5 ug/ml by quantitative RT-PCR; type: functional, Hepacivirus hominis; how it was run: as §2
Hepatitis C virus [17] = assay: Antiviral activity against HCV genotype 1b infected in human Huh-9-13 cells assessed as reduction in viral replication selected after 2 passages at 5 ug/ml by quantitative RT-PCR; type: functional, organism-based; details: Hepacivirus hominis; how it was run: as §2
Hepatitis C virus [18] = assay: Antiviral activity against HCV genotype 1b infected in human Huh-9-13 cells assessed as reduction in viral replication selected after 2 passages at 1 ug/ml by quantitative RT-PCR; type: functional, organism-based; details: Hepacivirus hominis; how it was run: as §2
Hepatitis C virus [19] = assay: Antiviral activity against HCV genotype 1b infected in human Huh-9-13 cells assessed as reduction in viral replication selected after 3 passages at 1 ug/ml by quantitative RT-PCR […]; type: functional, organism-based; details: Hepacivirus hominis
Hepatitis C virus [20] = assay: Antiviral activity against HCV genotype 1b infected in human Huh-9-13 cells assessed as reduction in viral replication selected after 7 passages at 5 ug/ml by quantitative RT-PCR […]; type: functional, organism-based; details: Hepacivirus hominis
Hepatitis C virus [21] = assay: Antiviral activity against HCV genotype 1b infected in human Huh-9-13 cells assessed as reduction in viral replication selected after 7 passages at 30 ug/ml by quantitative RT-PCR […]; type: functional, organism-based; details: Hepacivirus hominis
[22] = Cytotoxicity against human Huh-9-13 cells at 1 ug/ml after 3 days by MTT assay; type: cell-based; details: 72 h
[23] = Cytotoxicity against human Huh-9-13 cells at 5 ug/ml after 3 days by MTT assay; type: cell-based; details: 72 h
[24] = Cytotoxicity against human Huh-9-13 cells at 30 ug/ml after 3 days by MTT assay; type: cell-based; details: 72 h
Hepatitis C virus [25] = assay: Antiviral activity against HCV genotype 1b infected in human Huh-9-13 cells assessed as reduction in viral replication selected after 7 passages at 0.25 ug/ml by quantitative RT-PCR; type: functional, organism-based; details: Hepacivirus hominis
How it was run: (§4)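 Clearance-rebound in Huh 9-13 replicon cells over seven consecutive passages without G418, using twofold dilutions from 0.50 to 0.016 µg/ml. Rebound passages omitted compound under 1,000 µg/ml G418. Remaining HCV RNA was measured by RT-qPCR each passage as % of the untreated control at the same passage number.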

Hepatitis C virus [26] = assay: Antiviral activity against HCV genotype 1b infected in human Huh-9-13 cells assessed as reduction in viral replication selected after 8 passages at 0.25 ug/ml by quantitative RT-PCR; type: functional, organism-based; details: Hepacivirus hominis; how it was run: as §4
Hepatitis C virus [27] = assay: Antiviral activity against HCV genotype 1b infected in human Huh-9-13 cells assessed as reduction in viral replication selected after 5 passages at 1 uM by quantitative RT-PCR; type: functional, organism-based; details: Hepacivirus hominis; how it was run: as §3
Hepatitis C virus [28] = assay: Antiviral activity against HCV genotype 1b infected in human Huh-9-13 cells assessed as reduction in viral replication selected after 5 passages at 1 uM by quantitative RT-PCR relative to wild type virus; type: functional, Hepacivirus hominis
Hepatitis C virus [29] = assay: Antiviral activity against HCV genotype 1b infected in human Huh-9-13 cells assessed as reduction in viral replication selected after 6 passages at 2 uM by quantitative RT-PCR; type: functional, organism-based; details: Hepacivirus hominis; how it was run: as §3
Hepatitis C virus [30] = assay: Antiviral activity against HCV genotype 1b infected in human Huh-9-13 cells assessed as reduction in viral replication selected after 6 passages at 2 uM by quantitative RT-PCR relative to wild type virus; type: functional, Hepacivirus hominis; how it was run: as §3

SMILES | EC50 (Hepatitis C virus [1]) | EC50 (Hepatitis C virus [2]) | EC50 (Hepatitis C virus [3]) | EC50 (Hepatitis C virus [4]) | EC50 (Hepatitis C virus [5]) | EC50 (Hepatitis C virus [6]) | EC50 (Hepatitis C virus [7]) | further results
C[C@@]1(O)[C@H](O)[C@@H](CO)O[C@H]1n1ccc(N)nc1=O | 410 nM | 110 nM | 210 nM | 30200 nM | 1160 nM | 40 nM | 1010 nM | –
NC(=O)c1ncn([C@@H]2O[C@H](CO)[C@@H](O)[C@H]2O)n1 | – | – | – | – | – | – | – | inhibition (Hepatitis C virus [8]): inactive; inhibition (Hepatitis C virus [9]): inactive
[N-]=[N+]=N[C@]1(CO)O[C@@H](n2ccc(N)nc2=O)[C@H](O)[C@@H]1O [4'-AZIDOCYTIDINE] | – | 120 nM | 260 nM | 3380 nM | 15600 nM | 20 nM | 690 nM | Activity (Hepatitis C virus [10]): inactive; fold change (FC) (Hepatitis C virus [11]): 8; fold change (FC) (Hepatitis C virus [12]): 3; inhibition (Hepatitis C virus [13]): Active; inhibition (Hepatitis C virus [14]): inactive
C/C=C/C[C@@H](C)[C@@H](O)[C@H]1C(=O)N[C@@H](CC)C(=O)N(C)[C@H](C)C(=O)N(CC)[C@@H](C(C)C)C(=O)N[C@@H](C(C)C)C(=O)N(C)[C@@H](CC(C)C)C(=O)N[C@@H](C)C(=O)N[C@H](C)C(=O)N(C)[C@@H](CC(C)C)C(=O)N(C)[C@@H](CC(C)C)C(=O)N(C)[C@@H](C(C)C)C(=O)N1C [ALISPORIVIR] | 40 nM | 2720 nM | 3010 nM | 410 nM | 2760 nM | 4 nM | 360 nM | inhibition at 0.82 µM (Hepatitis C virus [15]): 96.5%; inhibition at 5 µg/mL (Hepatitis C virus [16]): 96.5%; inhibition (Hepatitis C virus [17]): inactive; inhibition (Hepatitis C virus [18]): inactive; Activity (Hepatitis C virus [19]): Active; inhibition (Hepatitis C virus [20]): inactive; inhibition (Hepatitis C virus [21]): inactive; Activity [22]: Non-toxic; Activity [23]: Non-toxic; Activity [24]: Non-toxic; inhibition (Hepatitis C virus [25]): Active; Activity (Hepatitis C virus [26]): Active
COc1ccc2c(O[C@@H]3C[C@H]4C(=O)N[C@]5(C(=O)O)C[C@H]5/C=C\CCCCC[C@H](NC(=O)OC5CCCC5)C(=O)N4C3)cc(-c3csc(NC(C)C)n3)nc2c1 [CILUPREVIR] | – | 100 nM | 170 nM | 290 nM | 2160 nM | 1250 nM | 310 nM | inhibition (Hepatitis C virus [27]): inactive; fold change (FC) (Hepatitis C virus [28]): 50
C/C=C/C[C@@H](C)[C@@H](O)[C@H]1C(=O)N[C@@H](CC)C(=O)N(C)CC(=O)N(C)[C@@H](CC(C)C)C(=O)N[C@@H](C(C)C)C(=O)N(C)[C@@H](CC(C)C)C(=O)N[C@@H](C)C(=O)N[C@H](C)C(=O)N(C)[C@@H](CC(C)C)C(=O)N(C)[C@@H](CC(C)C)C(=O)N(C)[C@@H](C(C)C)C(=O)N1C [CYCLOSPORINE] | – | 350 nM | 3850 nM | 400 nM | 1980 nM | 4 nM | 490 nM | –
CCC[C@H](NC(=O)[C@@H]1[C@H]2CCC[C@H]2CN1C(=O)[C@@H](NC(=O)[C@@H](NC(=O)c1cnccn1)C1CCCCC1)C(C)(C)C)C(=O)C(=O)NC1CC1 [TELAPREVIR] | 580 nM | 90 nM | – | 1020 nM | – | 790 nM | 14000 nM | inhibition at 0.82 µM (Hepatitis C virus [15]): 96.5%; inhibition at 5 µg/mL (Hepatitis C virus [16]): 96.5%; inhibition (Hepatitis C virus [17]): inactive; inhibition (Hepatitis C virus [18]): inactive; inhibition (Hepatitis C virus [29]): inactive; fold change (FC) (Hepatitis C virus [30]): 4
